Assay results taken from ChEMBL document CHEMBL4840327, “Identification and structure-activity relationship exploration of uracil-based benzoic acid and ester derivatives as novel dipeptidyl Peptidase-4 inhibitors for the treatment of type 2 diabetes mellitus” (Eur J Med Chem, 2021).

Tests used:
[1] = target: Dipeptidyl peptidase 8 (Homo sapiens, UniProt Q6V1X1); experiment: Inhibition of human recombinant DPP8 using Gly-Pro-AMC as substrate preincubated for 15 mins followed by substrate addition and measured for 20 mins by fluorescence based microplate reader assay
Chain of Dipeptidyl peptidase 8 (Q6V1X1 whole entry): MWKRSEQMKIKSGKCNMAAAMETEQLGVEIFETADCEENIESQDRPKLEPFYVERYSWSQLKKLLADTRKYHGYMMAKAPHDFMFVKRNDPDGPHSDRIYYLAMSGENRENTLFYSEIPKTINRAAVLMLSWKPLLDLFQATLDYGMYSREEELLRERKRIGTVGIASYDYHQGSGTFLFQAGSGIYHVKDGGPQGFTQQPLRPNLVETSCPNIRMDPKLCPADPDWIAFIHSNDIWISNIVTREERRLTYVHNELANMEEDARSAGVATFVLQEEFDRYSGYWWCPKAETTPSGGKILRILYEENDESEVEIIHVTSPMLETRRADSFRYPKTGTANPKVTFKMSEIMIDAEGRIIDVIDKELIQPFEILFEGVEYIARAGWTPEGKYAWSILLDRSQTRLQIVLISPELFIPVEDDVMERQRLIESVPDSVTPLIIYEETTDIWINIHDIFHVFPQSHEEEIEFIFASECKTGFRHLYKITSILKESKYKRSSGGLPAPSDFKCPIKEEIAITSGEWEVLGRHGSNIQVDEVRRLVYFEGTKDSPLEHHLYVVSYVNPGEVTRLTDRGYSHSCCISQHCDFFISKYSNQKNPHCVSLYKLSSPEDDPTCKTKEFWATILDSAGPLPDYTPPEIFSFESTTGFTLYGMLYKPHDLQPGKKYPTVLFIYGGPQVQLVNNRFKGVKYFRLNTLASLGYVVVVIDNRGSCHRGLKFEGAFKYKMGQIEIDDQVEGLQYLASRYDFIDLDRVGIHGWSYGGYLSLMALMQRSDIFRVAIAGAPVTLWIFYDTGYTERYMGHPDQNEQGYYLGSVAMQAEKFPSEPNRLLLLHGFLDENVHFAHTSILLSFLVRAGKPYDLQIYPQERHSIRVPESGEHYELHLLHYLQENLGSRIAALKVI

[2] = target: Dipeptidyl peptidase 9 (Homo sapiens, UniProt Q86TI2); experiment: Inhibition of human recombinant DPP9 using Gly-Pro-AMC as substrate preincubated for 15 mins followed by substrate addition and measured for 20 mins by fluorescence based microplate reader assay
Chain of Dipeptidyl peptidase 9 (Q86TI2 whole entry): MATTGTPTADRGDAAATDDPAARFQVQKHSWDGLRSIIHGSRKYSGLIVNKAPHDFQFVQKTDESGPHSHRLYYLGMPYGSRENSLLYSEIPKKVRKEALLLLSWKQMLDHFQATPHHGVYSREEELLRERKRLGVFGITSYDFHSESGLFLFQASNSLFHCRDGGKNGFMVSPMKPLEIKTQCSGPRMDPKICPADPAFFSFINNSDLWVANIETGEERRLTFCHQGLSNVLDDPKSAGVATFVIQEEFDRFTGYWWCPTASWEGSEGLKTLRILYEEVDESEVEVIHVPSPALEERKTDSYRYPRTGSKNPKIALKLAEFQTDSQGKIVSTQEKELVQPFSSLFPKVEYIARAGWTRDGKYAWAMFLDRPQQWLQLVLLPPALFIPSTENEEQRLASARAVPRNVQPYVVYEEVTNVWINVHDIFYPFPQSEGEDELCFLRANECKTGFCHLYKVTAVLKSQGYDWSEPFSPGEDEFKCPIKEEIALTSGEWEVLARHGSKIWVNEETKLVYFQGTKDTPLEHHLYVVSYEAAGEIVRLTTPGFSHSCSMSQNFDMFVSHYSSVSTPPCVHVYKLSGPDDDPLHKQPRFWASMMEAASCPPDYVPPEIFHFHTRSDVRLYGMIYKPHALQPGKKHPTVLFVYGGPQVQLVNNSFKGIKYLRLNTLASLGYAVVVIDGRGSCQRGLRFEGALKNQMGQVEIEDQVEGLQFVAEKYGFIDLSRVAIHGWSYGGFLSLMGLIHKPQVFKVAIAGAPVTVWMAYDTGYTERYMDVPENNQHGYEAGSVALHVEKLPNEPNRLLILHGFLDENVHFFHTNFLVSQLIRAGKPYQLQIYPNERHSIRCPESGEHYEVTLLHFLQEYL

[3] = target: Dipeptidyl peptidase 4 (Homo sapiens, UniProt P27487); experiment: Inhibition of human recombinant DPP4 using Gly-Pro-AMC as substrate preincubated for 15 mins followed by substrate addition and measured for 20 mins by fluorescence based microplate reader assay
Chain of Dipeptidyl peptidase 4 (P27487 whole entry): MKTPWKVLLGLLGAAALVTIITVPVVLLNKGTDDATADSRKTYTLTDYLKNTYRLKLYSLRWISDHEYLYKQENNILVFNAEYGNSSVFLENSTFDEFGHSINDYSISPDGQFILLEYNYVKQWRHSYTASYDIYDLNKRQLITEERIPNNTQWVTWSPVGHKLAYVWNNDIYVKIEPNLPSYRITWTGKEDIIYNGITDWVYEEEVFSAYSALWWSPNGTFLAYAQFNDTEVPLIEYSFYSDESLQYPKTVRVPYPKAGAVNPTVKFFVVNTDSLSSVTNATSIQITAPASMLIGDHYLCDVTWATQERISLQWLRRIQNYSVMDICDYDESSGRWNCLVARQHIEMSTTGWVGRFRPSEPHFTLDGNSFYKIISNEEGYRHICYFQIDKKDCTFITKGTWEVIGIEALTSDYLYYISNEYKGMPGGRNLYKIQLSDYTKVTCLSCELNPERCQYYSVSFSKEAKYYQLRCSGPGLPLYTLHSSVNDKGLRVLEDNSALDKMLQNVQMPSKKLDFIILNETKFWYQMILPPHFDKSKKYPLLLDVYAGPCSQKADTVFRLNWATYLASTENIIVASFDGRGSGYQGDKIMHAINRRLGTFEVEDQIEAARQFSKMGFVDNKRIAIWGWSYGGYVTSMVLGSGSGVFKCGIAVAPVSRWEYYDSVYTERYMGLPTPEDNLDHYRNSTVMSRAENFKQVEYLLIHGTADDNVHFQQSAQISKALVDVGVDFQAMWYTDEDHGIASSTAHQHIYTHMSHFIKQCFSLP

[4] = AUC (0 to infinity) in Sprague-Dawley rat at 3 mg/kg, iv measured after 48 hrs by LC-MS/MS analysis; type: ADME, organism-based; parameters: route intravenous, time 48 hrs, dose 3 mg/kg; conditions: in vivo
[5] = Metabolic stability in ICR mouse liver microsomes assessed as parent compound remaining at 0.1 uM incubated for 60 mins in presence of NADPH by LC-MS/MS analysis; type: ADME, Microsome; conditions: read-out: Stability
Summary of the method: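 ICR mouse liver microsomes (1 mg/mL) in 100 mM Tris pH 7.4 with 10 mM MgCl2, preincubated 5 min at 37 °C. Incubated 0–60 min at 37 °C with compound at 0.1 µM final. Quench with ice-cold methanol with 0.5% formic acid, centrifuge, LC-MS/MS. No-microsome controls run; all in duplicate.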

[6] = Clearance in Sprague-Dawley rat at 3 mg/kg, iv measured after 48 hrs by LC-MS/MS analysis; type: ADME, organism-based; conditions: in vivo
[7] = Metabolic stability in Sprague-Dawley rat plasma assessed as parent compound remaining at 1 uM incubated for 120 mins by LC-MS/MS analysis; type: ADME, cell-free; conditions: read-out: Stability
Summary of the method: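 SD rat plasma incubated with compound for 120 min. Supernatant analysed by LC-MS/MS; remaining % = (C120/C0) × 100. Values come from two independent experiments.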

[8] = Cmax in Sprague-Dawley rat at 3 mg/kg, iv measured after 48 hrs by LC-MS/MS analysis; type: ADME, organism-based; parameters: route intravenous, dose 3 mg/kg, time 48 hrs; conditions: in vivo
[9] = Half life in Sprague-Dawley rat at 3 mg/kg, iv measured after 48 hrs by LC-MS/MS analysis; type: ADME, organism-based; conditions: in vivo
[10] = Cytotoxicity against human L02 cells assessed as cell viability up to 100 uM measured after 48 hrs by MTT assay relative to control; type: cell-based; conditions: read-out: Activity
Summary of the method: (§1)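 Log-phase hepatic LO2 cells seeded at 1 × 10^4 cells/well and exposed to compound or vehicle for 48 h. MTT (5 mg/mL in PBS) added for 4 h at 37 °C, 5% CO2; formazan dissolved in DMSO, absorbance read at 490 nm. Viability given as % of vehicle control; mean ± SD, n = 5.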

[11] = Cytotoxicity against human L02 cells assessed as cell viability at 20 uM measured after 48 hrs by MTT assay relative to control; type: cell-based; conditions: read-out: Activity; summary of the method: as §1
[12] = tested on: Mus musculus; experiment: Hypoglycemic activity in ICR mouse assessed as reduction in glucose secretion at 10 mg/kg, po via gavage administered as single dose pretreated with compound followed by glucose challenge measured after 120 mins relative to control; type: functional; parameters: scale not given: the % may be the effect or the level left; conditions: 2 h
Summary of the method: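 Male ICR mice (6–7 weeks), overnight fasted, n = 8/group. Single gavage dose in water (vehicle: water). Tail-tip blood glucose by glucometer. Oral glucose 3 g/kg given 60 min after treatment (t = 0), and readings taken up to 120 min.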

[13] = tested on: Mus musculus; experiment: Antidiabetic activity in C57BL/6 db/db mouse assessed as reduction in blood glucose AUC (0 to 120 mins) at 10 mg/kg, po administered once daily for 4 weeks followed by 12 hrs fasting and subsequent glucose challenge and measured up to 120 mins by glucometer relative to control; type: functional; parameters: scale not given: the % may be the effect or the level left
Summary of the method: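 Male db/db mice (10 weeks old), grouped by nonfasting and 12 h fasting glucose and body weight, n = 8 per group, lean littermates as lean control. Oral dosing in water once daily for 4 weeks. Then 12 h fast, oral glucose 1.5 g/kg, glucometer readings at 0, 15, 30, 60 and 120 min.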

[14] = target: Dipeptidyl peptidase 4 (Rattus norvegicus) (UniProt P14740); experiment: In vivo inhibition of DPP4 in Sprague-Dawley rat plasma at 10 mg/kg, po via gavage using Gly-Pro-AMC as substrate measured after 24 hrs relative to control; type: functional, organism-based
Chain of Dipeptidyl peptidase 4 (Rattus norvegicus) (P14740 whole entry, looked up): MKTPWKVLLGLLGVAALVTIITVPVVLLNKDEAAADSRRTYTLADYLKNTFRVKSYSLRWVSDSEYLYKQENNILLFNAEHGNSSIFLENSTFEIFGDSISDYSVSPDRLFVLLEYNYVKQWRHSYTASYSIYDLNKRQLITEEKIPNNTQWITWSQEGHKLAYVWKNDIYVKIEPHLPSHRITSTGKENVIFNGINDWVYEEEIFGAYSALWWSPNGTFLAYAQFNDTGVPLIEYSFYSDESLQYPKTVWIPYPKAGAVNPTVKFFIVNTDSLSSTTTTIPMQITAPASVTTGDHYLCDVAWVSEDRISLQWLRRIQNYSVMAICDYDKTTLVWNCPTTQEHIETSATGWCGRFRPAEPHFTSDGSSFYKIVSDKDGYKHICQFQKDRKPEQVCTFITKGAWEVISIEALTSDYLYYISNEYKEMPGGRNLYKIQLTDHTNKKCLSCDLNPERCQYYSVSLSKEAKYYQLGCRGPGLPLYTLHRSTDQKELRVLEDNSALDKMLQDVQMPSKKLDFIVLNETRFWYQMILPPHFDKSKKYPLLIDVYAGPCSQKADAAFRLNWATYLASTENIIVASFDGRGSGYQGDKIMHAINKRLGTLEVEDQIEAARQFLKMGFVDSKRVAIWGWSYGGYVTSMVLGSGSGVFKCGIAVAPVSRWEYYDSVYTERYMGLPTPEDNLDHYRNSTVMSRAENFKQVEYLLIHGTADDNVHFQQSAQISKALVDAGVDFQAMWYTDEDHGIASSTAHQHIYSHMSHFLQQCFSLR
Summary of the method: (§2)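 Male SD rats (n = 3/group), fasted overnight, gavaged with 10 mg/kg in distilled water or vehicle. Heparinized orbital blood taken at 0–48 h; plasma stored −20 °C. Plasma mixed with 125 µM Gly-Pro-AMC in 100 mM HEPES pH 7.5, 0.1 mg/mL BSA; AMC release followed 10 min at 37 °C (ex 360/em 460 nm). Rate expressed as % of vehicle-sample rate.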

[15] = tested on: Mus musculus; experiment: Hypoglycemic activity in overnight fasted C57BL/6 db/db mouse reduction in blood glucose AUC (0 to 120 mins) at 10 mg/kg, po pretreated with compound for 30 mins followed by oral glucose challenge and measured up to 120 mins by glucometer relative to control; type: functional; parameters: scale not given: the % may be the effect or the level left; conditions: time min <=150
Summary of the method: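 Male C57BL/6 db/db mice (6–8 weeks, 22 ± 2 g), overnight fasted, n = 6 per group. Oral dosing in water (vehicle: water), then oral glucose 2 g/kg 30 min later. Tail-bleed glucose by glucometer predose and at 0, 15, 30, 60 and 120 min after the load.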

[16] = target: Dipeptidyl peptidase 4 (Rattus norvegicus) (UniProt P14740); experiment: In vivo inhibition of DPP4 in Sprague-Dawley rat plasma at 10 mg/kg, po via gavage using Gly-Pro-AMC as substrate measured after 30 mins relative to control; type: functional, organism-based; summary of the method: as §2
[17] = target: Dipeptidyl peptidase 4 (Rattus norvegicus) (UniProt P14740); experiment: In vivo inhibition of DPP4 in Sprague-Dawley rat plasma at 10 mg/kg, po via gavage using Gly-Pro-AMC as substrate measured after 12 hrs relative to control; type: functional, organism-based; summary of the method: as §2
[18] = Cmax in Sprague-Dawley rat at 10 mg/kg, po measured after 48 hrs by LC-MS/MS analysis; type: ADME, organism-based; parameters: route oral, dose 10 mg/kg, time 48 hrs; conditions: in vivo
[19] = AUC (0 to infinity) in Sprague-Dawley rat at 10 mg/kg, po measured after 48 hrs by LC-MS/MS analysis; type: ADME, organism-based; parameters: route oral, dose 10 mg/kg, time 48 hrs; conditions: in vivo
[20] = Clearance in Sprague-Dawley rat at 10 mg/kg, po measured after 48 hrs by LC-MS/MS analysis; type: ADME, organism-based; conditions: in vivo
[21] = Tmax in Sprague-Dawley rat at 10 mg/kg, po measured after 48 hrs by LC-MS/MS analysis; type: ADME, organism-based; conditions: in vivo
[22] = Half life in Sprague-Dawley rat at 10 mg/kg, po measured after 48 hrs by LC-MS/MS analysis; type: ADME, organism-based; conditions: in vivo

CC#CCn1c(N2CCC[C@@H](N)C2)cc(=O)n(Cc2cccc(C(=O)OC)c2F)c1=O
IC50 [1]: > 100 µM | IC50 [2]: > 100 µM

CC#CCn1c(N2CCC[C@@H](N)C2)cc(=O)n(Cc2cccc(C(=O)O)c2F)c1=O
IC50 [3]: > 1 µM

CC#CCn1c(N2CCC[C@@H](N)C2)cc(=O)n(Cc2cc(C(=O)O)ccc2Cl)c1=O
AUC [4]: 8272.25 ng·h/mL | remaining at 1 h, 0.1 µM [5]: 106% | CL [6]: 64.8 mL/min/kg | IC50 [1]: > 100 µM | remaining at 2 h, 1 µM [7]: 103% | IC50 [2]: > 100 µM | Cmax [8]: 25700 ng/mL | half-life [9]: 54.6 min | viability at 48 h [10]: > 95%

COc1cccc2c1C(=O)c1c(O)c3c(c(O)c1C2=O)C[C@@](O)(C(=O)CO)C[C@@H]3O[C@H]1C[C@H](N)[C@H](O)[C@H](C)O1 [DOXORUBICIN]
viability at 48 h, 20 µM [11]: 25%

CC#CCn1c(N2CCC[C@@H](N)C2)cc(=O)n(Cc2cc(Br)cc(C(=O)OC)c2)c1=O
IC50 [1]: > 100 µM | IC50 [2]: > 100 µM

CC#CCn1c(N2CCC[C@@H](N)C2)cc(=O)n(Cc2cc(Br)cc(C(=O)O)c2)c1=O
IC50 [1]: > 100 µM | IC50 [2]: > 100 µM

CC#CCn1c(N2CCC[C@@H](N)C2)cc(=O)n(Cc2cccc(C(=O)OC)c2Br)c1=O
IC50 [1]: > 100 µM | IC50 [2]: > 100 µM

Cn1c(=O)cc(N2CCC[C@@H](N)C2)n(Cc2ccccc2C#N)c1=O [ALOGLIPTIN]
Activity [12]: 12.4% | Activity [13]: 16.7% | inhibition [14]: 45% | Activity [15]: 40.1%

CC#CCn1c(N2CCC[C@@H](N)C2)cc(=O)n(Cc2cccc(C(=O)O)c2Br)c1=O
IC50 [3]: > 1 µM

CC#CCn1c(N2CCC[C@@H](N)C2)cc(=O)n(Cc2cc(C(=O)OC)ccc2Cl)c1=O
inhibition [16]: 90% | inhibition [17]: > 70% | Cmax [18]: 3190 ng/mL | remaining at 1 h, 0.1 µM [5]: 34.4% | IC50 [1]: > 100 µM | AUC(0-inf) [19]: 26800 ng·h/mL | remaining at 2 h, 1 µM [7]: 64.1% | IC50 [2]: > 100 µM | CL/F [20]: 9.17 mL/min/kg | Tmax [21]: 22.8 min | viability at 48 h [10]: > 95% | half-life [22]: 146 min
